Legend:
Cavia porcellus [1] = organism: Cavia porcellus; assay: Inotropic response relative to APE (APE = 100) in electrically paced (Hz) guinea pig left atria; type: functional
Cavia porcellus [2] = organism: Cavia porcellus; assay: Inotropic responses, induced by the compound in electrically paced (Hz) guinea pig left atria; type: functional
Outline: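 Left atria from guinea pig were electrically driven at 1 Hz, and negative inotropic effect was recorded. Cumulative concentration–response curves were run, with arecaidine propargyl ester (APE) as the muscarinic agonist reference. EC50 came from nonlinear regression curve fitting as the mean ± SE of at least four independent experiments.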

[3] = molecular target: T1, Muscarinic acetylcholine receptor M1 (Homo sapiens, UniProt P11229); assay: Affinity for human M1 cloned muscarinic receptor subtype expressed in CHO-K1 cells; type: cell-based
T1 sequence (P11229 whole entry): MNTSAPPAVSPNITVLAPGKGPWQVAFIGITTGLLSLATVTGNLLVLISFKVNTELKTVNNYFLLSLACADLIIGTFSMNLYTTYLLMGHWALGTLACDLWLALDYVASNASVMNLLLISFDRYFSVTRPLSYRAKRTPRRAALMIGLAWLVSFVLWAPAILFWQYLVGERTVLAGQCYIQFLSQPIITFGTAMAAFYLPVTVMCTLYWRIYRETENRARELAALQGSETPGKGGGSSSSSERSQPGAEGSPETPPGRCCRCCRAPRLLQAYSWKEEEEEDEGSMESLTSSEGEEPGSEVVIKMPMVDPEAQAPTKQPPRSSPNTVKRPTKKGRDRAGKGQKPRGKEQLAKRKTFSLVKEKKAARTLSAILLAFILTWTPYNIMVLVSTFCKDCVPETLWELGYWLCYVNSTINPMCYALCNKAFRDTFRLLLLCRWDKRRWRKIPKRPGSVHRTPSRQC
Outline: (§1)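 Radioligand displacement of [³H]NMS in CHO-K1 cells expressing human cloned muscarinic M1–M5 receptors. IC50 values were converted to Ki with the Cheng–Prusoff equation. Results are means ± SE of two to three experiments, each run in triplicate.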

[4] = molecular target: T2, Muscarinic acetylcholine receptor M3 (Homo sapiens, UniProt P20309); assay: Affinity for human M3 cloned muscarinic receptor subtype expressed in CHO-K1 cells; type: cell-based; outline: as §1
Target sequence in this assay (P20309 whole entry): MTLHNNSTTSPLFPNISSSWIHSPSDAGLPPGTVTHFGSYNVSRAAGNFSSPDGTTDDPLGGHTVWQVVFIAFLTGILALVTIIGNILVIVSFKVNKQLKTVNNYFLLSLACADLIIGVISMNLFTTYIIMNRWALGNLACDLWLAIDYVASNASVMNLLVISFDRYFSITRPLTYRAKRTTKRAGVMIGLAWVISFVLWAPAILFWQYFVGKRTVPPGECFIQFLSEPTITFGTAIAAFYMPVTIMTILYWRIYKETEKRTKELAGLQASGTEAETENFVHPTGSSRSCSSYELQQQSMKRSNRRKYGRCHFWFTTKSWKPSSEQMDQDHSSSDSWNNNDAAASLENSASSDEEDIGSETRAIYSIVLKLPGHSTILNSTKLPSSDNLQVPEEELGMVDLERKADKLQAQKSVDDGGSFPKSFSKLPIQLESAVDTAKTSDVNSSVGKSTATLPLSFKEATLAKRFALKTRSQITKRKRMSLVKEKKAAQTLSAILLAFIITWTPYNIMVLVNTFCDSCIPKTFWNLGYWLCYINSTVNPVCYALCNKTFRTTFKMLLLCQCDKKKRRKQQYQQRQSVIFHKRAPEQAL

[5] = molecular target: T3, Muscarinic acetylcholine receptor M5 (Homo sapiens, UniProt P08912); assay: Affinity for human muscarinic acetylcholine receptor M5 subtype expressed in CHO-K1 cells; type: cell-based; outline: as §1
T3 sequence (P08912 whole entry): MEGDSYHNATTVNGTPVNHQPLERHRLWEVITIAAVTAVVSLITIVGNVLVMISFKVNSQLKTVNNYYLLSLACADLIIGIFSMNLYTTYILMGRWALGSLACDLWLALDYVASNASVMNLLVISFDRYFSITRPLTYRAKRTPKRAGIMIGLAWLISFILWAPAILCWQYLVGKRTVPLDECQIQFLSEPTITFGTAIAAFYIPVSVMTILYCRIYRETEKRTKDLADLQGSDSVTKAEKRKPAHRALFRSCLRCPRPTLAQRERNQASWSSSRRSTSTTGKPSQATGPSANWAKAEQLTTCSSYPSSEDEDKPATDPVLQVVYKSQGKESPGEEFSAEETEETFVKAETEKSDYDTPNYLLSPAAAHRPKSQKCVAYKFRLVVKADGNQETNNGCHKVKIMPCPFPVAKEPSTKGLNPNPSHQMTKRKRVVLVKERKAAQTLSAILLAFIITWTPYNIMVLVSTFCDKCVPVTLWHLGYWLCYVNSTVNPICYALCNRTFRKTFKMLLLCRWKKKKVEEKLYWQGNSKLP

[6] = molecular target: T4, Muscarinic acetylcholine receptor M4 (Homo sapiens, UniProt P08173); assay: Affinity for human M4 cloned muscarinic receptor subtype expressed in CHO-K1 cells; type: cell-based; outline: as §1
T4 sequence (P08173 whole entry): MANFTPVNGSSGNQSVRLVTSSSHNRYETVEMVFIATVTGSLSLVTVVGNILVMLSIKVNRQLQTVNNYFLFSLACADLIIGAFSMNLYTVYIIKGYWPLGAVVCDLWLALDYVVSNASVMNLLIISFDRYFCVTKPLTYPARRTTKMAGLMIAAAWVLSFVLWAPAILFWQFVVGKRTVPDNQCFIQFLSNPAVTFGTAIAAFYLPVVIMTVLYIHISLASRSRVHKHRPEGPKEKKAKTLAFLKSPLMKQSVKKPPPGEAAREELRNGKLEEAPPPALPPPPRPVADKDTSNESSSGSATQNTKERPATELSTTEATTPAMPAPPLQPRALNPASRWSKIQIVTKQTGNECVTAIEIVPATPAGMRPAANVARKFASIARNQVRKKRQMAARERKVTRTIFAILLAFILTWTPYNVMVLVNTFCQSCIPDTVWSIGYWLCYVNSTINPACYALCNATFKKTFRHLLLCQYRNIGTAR

[7] = molecular target: T5, Muscarinic acetylcholine receptor M2 (Homo sapiens, UniProt P08172); assay: biochemical
T5 sequence (P08172 whole entry): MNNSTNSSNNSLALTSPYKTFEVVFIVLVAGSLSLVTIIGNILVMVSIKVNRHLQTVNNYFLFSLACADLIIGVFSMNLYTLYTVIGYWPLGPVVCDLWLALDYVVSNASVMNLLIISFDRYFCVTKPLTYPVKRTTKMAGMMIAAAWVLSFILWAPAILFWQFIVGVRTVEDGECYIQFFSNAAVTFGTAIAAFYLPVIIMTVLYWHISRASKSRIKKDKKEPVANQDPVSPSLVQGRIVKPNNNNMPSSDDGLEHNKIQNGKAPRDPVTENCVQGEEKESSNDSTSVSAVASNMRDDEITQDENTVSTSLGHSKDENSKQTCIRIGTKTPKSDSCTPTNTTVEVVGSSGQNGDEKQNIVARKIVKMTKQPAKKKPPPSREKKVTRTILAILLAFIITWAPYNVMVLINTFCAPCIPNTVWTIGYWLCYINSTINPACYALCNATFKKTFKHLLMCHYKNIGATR

[8] = molecular target: T2, Muscarinic acetylcholine receptor M3; assay: Affinity for human M3 cloned muscarinic receptor subtype expressed in CHO-K1 cells at a concentration of 10 uM; type: cell-based
Target sequence in this assay (P20309 whole entry, looked up): as the sequence (P20309 whole entry) above

[9] = molecular target: T6, Muscarinic acetylcholine receptor M2 (Homo sapiens) (UniProt P08172); assay: Affinity for human muscarinic acetylcholine receptor M2 expressed in CHO-K1 cells at a concentration of 10 uM; type: cell-based
T6 sequence (whole entry): T5 sequence (P08172 whole entry)

[10] = molecular target: T7, Muscarinic acetylcholine receptor M4 (Homo sapiens) (UniProt P08173); assay: Affinity for human M4 cloned muscarinic receptor subtype expressed in CHO-K1 cells at a concentration of 10 uM; type: cell-based
T7 sequence (whole entry): T4 sequence (P08173 whole entry)

[11] = molecular target: T8, Muscarinic acetylcholine receptor M5 (Homo sapiens) (UniProt P08912); assay: Affinity for human muscarinic acetylcholine receptor M5 subtype expressed in CHO-K1 cells at a concentration of 10 uM; type: cell-based
T8 sequence (whole entry): T3 sequence (P08912 whole entry)

[12] = molecular target: T9, Muscarinic acetylcholine receptor M1 (Homo sapiens) (UniProt P11229); assay: Affinity for human M1 cloned muscarinic receptor subtype expressed in CHO-K1 cells at a concentration of 10 uM; type: cell-based
T9 sequence (whole entry): T1 sequence (P11229 whole entry)

Cavia porcellus [13] = organism: Cavia porcellus; assay: Antagonist affinity, in electrically paced (1 Hz) guinea pig left atria using 1'-[8-(1-(2-methoxy -benzyl)-[4,4']bipiperidinyl)-octyl]-1-(2-methoxy-benzyl)-[4,4']biiperidinyl as agonist; type: functional
Outline: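 Driven guinea pig left atria paced at 1 Hz. Each antagonist was tested at one concentration, 0.1 µM, incubated 1 h. One tissue received the antagonist and a second untreated tissue served as control, each giving a cumulative agonist concentration–response curve. pK_B = −log{[antagonist]/(DR−1)}. Mean ± SE of four experiments.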

Cavia porcellus [14] = organism: Cavia porcellus; assay: Antagonist affinity, in electrically paced (1 Hz) guinea pig left atria using N-dodecyl lysine amide as agonist
Cavia porcellus [15] = organism: Cavia porcellus; assay: Antagonist affinity, in electrically paced (1 Hz) guinea pig left atria using the APE as agonist; type: functional
Outline: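 Driven guinea pig left atria paced at 1 Hz, with cumulative agonist concentration–response curves. Each antagonist was tested at one concentration, 0.1 µM, incubated 1 h. pK_B was calculated from the dose ratio as −log{[antagonist]/(DR−1)}. Mean ± SE of four experiments.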

[16] = molecular target: T5, Muscarinic acetylcholine receptor M2; assay: Binding affinity against muscarinic acetylcholine receptor M2

## C#CCOC(=O)C1=CCCN(C)C1 [ARECAIDINE PROPARGYL ESTER]
Cavia porcellus [1]
  Relative efficacy: 100
Cavia porcellus [2]
  EC50: 7.08 nM

## COc1ccccc1CN1CCC(C2CCN(C(=O)CCCCCCC(=O)N3CCC(C4CCN(Cc5ccccc5OC)CC4)CC3)CC2)CC1 [PIPERTRAMINE AMIDE]
Cavia porcellus [1]
  Relative efficacy: 85
[3]
  Ki: 108 nM
[4]
  Ki: 97.2 nM
[5]
  Ki: 183 nM
[6]
  Ki: 16.6 nM
Cavia porcellus [2]
  EC50: 0.398 nM
[7]
  Ki: 9.2 nM

## COc1ccccc1CN1CCC(C2CCN(C(C)=O)CC2)CC1
Cavia porcellus [1]
  Relative efficacy: 79
Cavia porcellus [2]
  EC50: 1.29 nM

## COc1ccccc1CN1CCC(C2CCN(C)CC2)CC1
[8]
  Reduction: 12%
[9]
  Reduction: 35%
Cavia porcellus [1]
  Relative efficacy: 70
[10]
  Reduction: 25%
[11]
  Reduction: 25%
Cavia porcellus [2]
  EC50: 0.603 nM
[12]
  Reduction: 17%

## CN1[C@@H]2CC[C@H]1C[C@@H](OC(=O)C(CO)c1ccccc1)C2 (some centres not stated) [ATROPINE]
Cavia porcellus [13]
  pKB: 7.18
Cavia porcellus [14]
  pKB: 7.45
Cavia porcellus [15]
  pKB: 9.15

## CCCCCCCCCCCCNC(CCCCN)C(N)=O (configuration not stated)
[8]
  Reduction: 17%
[9]
  Reduction: 13%
Cavia porcellus [1]
  Relative efficacy: 82
[10]
  Reduction: 0%
[11]
  Reduction: 24%
Cavia porcellus [2]
  EC50: 0.339 nM
[12]
  Reduction: 17%

## COc1ccccc1CN1CCC(C2CCN(CCCCCCCCN3CCC(C4CCN(Cc5ccccc5OC)CC4)CC3)CC2)CC1 [PIPERTRAMINE]
[16]
  Ki: 8.6 nM
Cavia porcellus [1]
  Relative efficacy: 84
[3]
  Ki: 19.8 nM
[4]
  Ki: 422 nM
[5]
  Ki: 105 nM
[6]
  Ki: 15.3 nM
Cavia porcellus [2]
  EC50: 0.224 nM

## COc1ccccc1CN1CCC(C2CCNCC2)CC1
[8]
  Reduction: 12%
[9]
  Reduction: 49%
Cavia porcellus [1]
  Relative efficacy: 75
[10]
  Reduction: 28%
[11]
  Reduction: 29%
Cavia porcellus [2]
  EC50: 0.525 nM
[12]
  Reduction: 22%
